Drawing on ChEMBL document CHEMBL1932987, “Straightforward palladium-mediated synthesis and biological evaluation of benzo[j]phenanthridine-7,12-diones as anti-tuberculosis agents” (Eur J Med Chem, 2012), this text covers MIC99 for 1 compound.

The assay concerns Mycobacterium tuberculosis. Put plainly: Antimycobacterial activity against multi-drug resistant Mycobacterium tuberculosis LAM-1 after 1 to 6 days by BACTEC 460-TB assay. The format is functional. A digest of the protocol: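 Drug-resistant clinical LAM-1 isolate of M.tb. (resistant to isoniazid, rifampicin, rifabutin, prothionamid) tested in the BACTEC 460-TB radiometric system. Growth index read over time and compared with an untreated control and with a 100-fold diluted inoculum to derive MIC99. Isoniazid run in parallel to confirm resistance.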

Values after ≈ are worked out from the molar mass of the structure shown.

In turn, `Cc1ccc2c3c(cnc2c1)C(=O)c1ccccc1C3=O` registered an MIC99 of 0.71 µM (≈ 0.194 µg/mL).
